MEX-5 binding – C. elegans MEX-5 TCR-2 RNA binding activity; Q9XUB2; MEX-5/FITC-TCR2 RNA binding, fluorescence polarization; hits give low values; activity score (negative = inhibition of binding), % at 10 µM; 300,000 tested, 0.38% active; AID 1832;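 active = inhibition past about -25% in most replicates, and total fluorescence under double the plate's negative control median, limit read from the data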;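 also: 0% = DMSO and -100% = 5 µM competing unlabeled TCR2 RNA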
Bcl-xL primary – Bcl-xL (human) inhibition; Q07817; inhibition, % at 10.9 µM; AID 2129; GST-Bcl-xL / FITC-Bim BH3 peptide fluorescence polarization; 320,000 tested, 0.7% active;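 active = inhibition above the mean of all tested compounds plus 3 SD, cutoff set per campaign, cut at about 30% in these data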;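 also: 0% = DMSO wells and 100% = unlabeled Bim-BH3 peptide competitor; inhibitors lower millipolarization by displacing the labeled peptide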
Target sequence (Q07817 whole entry, looked up): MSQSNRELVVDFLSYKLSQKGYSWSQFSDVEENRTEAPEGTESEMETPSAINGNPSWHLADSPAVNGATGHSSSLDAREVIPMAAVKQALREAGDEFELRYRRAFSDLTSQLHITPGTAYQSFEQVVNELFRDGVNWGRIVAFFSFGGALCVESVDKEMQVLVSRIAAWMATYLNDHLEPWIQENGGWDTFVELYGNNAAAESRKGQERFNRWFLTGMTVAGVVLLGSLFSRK
VIM-2 inh – inhibitors of Pseudomonas aeruginosa VIM-2 metallo-beta-lactamase; AID 1527; inhibition, % at 5.6 µM; purified VIM-2, nitrocefin hydrolysis, epi-absorbance fluorescence; 290,000 tested, 0.89% active;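 active = inhibition above the mean of all tested compounds plus 3 SD, cutoff set per screening run, cut at about 7.5% in these data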;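 also: red hydrolysis product quenches plate fluorescence so inhibitors raise well fluorescence; 0% = enzyme with DMSO and 100% = DMSO without enzyme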
IMP-1 inh – inhibitors of Pseudomonas aeruginosa IMP-1 metallo-beta-lactamase; purified IMP-1, nitrocefin hydrolysis, epi-absorbance fluorescence; inhibition, % at 5.6 µM; 290,000 tested, 0.45% active; AID 1556;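 active = inhibition above the mean plus 3 SD of all compounds in the same screening run, cut at about 4.5% in these data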;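 also: 0% = IMP-1 with DMSO and 100% = DMSO wells lacking enzyme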
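assay system = purified recombinant IMP-1 metallo-beta-lactamase enzyme | schedule = 15 min preincubation plus 25 min reaction at 25 °C | signal = Epi-absorbance fluorescence, 480 nm excitation, 530 nm emission | read-out basis = percent inhibition from optical density relative to buffer-blank wells | controls = IMP-1 with DMSO as 0%, enzyme-free DMSO as 100%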
GLD-1 TGE inh – GLD-1-TGE RNA interaction inhibition (C. elegans); purified GLD-1 + fluorescein TGE RNA, fluorescence polarization; inhibition, % at 5.96 µM; 320,000 tested, 0.44% active;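 active = percent inhibition above a per-plate cutoff, the plate mean of test compounds plus 3 SD, cut at about 30% in these data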;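 also: 0% = DMSO wells with GLD-1 and probe and 100% = wells lacking GLD-1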
EBV gp42 inh – blocks Epstein-Barr virus glycoprotein 42 binding. Q1HVG2. Fluorescence polarization binding assay, mP read-out. inhibition, % (tested at 21.74 µM). 220,000 tested, 0.42% active; in the data active = inhibition above about 50%
Target sequence (Q1HVG2 whole entry, looked up): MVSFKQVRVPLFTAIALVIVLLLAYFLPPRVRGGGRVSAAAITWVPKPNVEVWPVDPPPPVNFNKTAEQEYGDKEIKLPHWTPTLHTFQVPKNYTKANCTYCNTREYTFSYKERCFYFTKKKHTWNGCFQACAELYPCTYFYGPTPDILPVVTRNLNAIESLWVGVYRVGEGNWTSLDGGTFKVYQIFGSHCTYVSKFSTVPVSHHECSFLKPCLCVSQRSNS
GLD1 RNA confirm – GLD-1 TGE RNA interaction inhibition, confirmation | shares compounds with GLD-1 TGE inh | GLD-1/FL-TGE RNA fluorescence polarization, biochemical | inhibition, % at 5.96 µM | 550 tested, 10% active | AID 2459;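 active = average inhibition across triplicates above the hit cutoff set in the primary screen, cut at about 32% in these data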;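 also: 0% = GLD-1 with RNA probe and DMSO and 100% = wells lacking GLD-1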
The depositor's hits bear a star; x = no result shown. Sampled rows, rich in hits. Any-hit rate of the full collection: about 2.2%.

SMILES	MEX-5 binding	Bcl-xL primary	VIM-2 inh	IMP-1 inh	GLD-1 TGE inh	EBV gp42 inh	GLD1 RNA confirm
CN1C(=O)Nc2cccc3cccc1c23	1	1	2	-2	2	x	x
Oc1cc(NCCc2cccnc2)cc2cccnc12	x	x	x	x	39*	x	24
CCc1cccc(NC(=O)CCCn2nc(CC)n3c(cc4occc43)c2=O)c1	2	30	-1	-3	31*	x	-3
CC(=O)Nc1cccc(Oc2nc(-c3ccccn3)nc3ccccc23)c1	-35*	1	-1	-4	31*	-2	-3
N#CC(c1nc2ccccc2nc1N1CCCC1)S(=O)(=O)c1ccccc1 (stereo not drawn)	-3	66*	-3	-1	40*	102*	27
CN(C)C1=NCCN1CCc1cccc(F)c1	1	3	1	-2	4	x	x
COc1nnc(-c2ccc(C)c(S(=O)(=O)NCCO)c2)c2ccccc12	0	39*	-1	-1	49*	-7	-1
COc1cccc2[nH]c3c(N4CCCCC4)ncnc3c12	2	-1	6	-2	-2	7	x
CCOC(=O)Cc1csc(/N=C/c2c(O)n(-c3ccc(C)cc3C)c(=O)c3ccccc23)n1	4	28	-4	-3	38*	-25	-26
CC1(C)Cc2c(c(-c3ccco3)nc3sc4c(NCCN5CCOCC5)ncnc4c23)CO1	-10	3	-3	1	0	-6	x
COCCNC(=O)c1cc2nc(-c3ccccc3)cc(C)n2n1	3	-2	-1	-3	2	-10	x
COc1ccc(N(C)C(=O)Nc2ccc3nsnc3c2)cc1	0	x	1	-2	x	-6	x
COc1ccc(/C=N/c2c(-c3ccco3)nc3ccccn23)cc1OC	-5	39*	-9	-1	57*	18	57*
COc1ccccc1C1C2=C(CCCC2=O)N(CC(=O)O)C2=C1C(=O)CCC2	-4	48*	4	-1	58*	x	-1
CN1CC2=Cc3ccccc3OC23Oc2ccccc2C=C3C1	-8	14	-1	0	33*	2	39*
Cn1ccc(C(=O)NC(=S)Nc2ccc([N+](=O)[O-])cc2O)n1	x	x	-5	-2	x	x	x
O=C(CNC(=O)OCc1ccccc1)Oc1ccc2ccc(=O)oc2c1	0	5	-2	-3	7	x	x
COc1cc(NC(=O)c2cccs2)cc(OC)c1	3	7	1	-1	52*	-18	-2
O=C(N/N=C/c1ccncc1)c1cccs1	-1	1	-3	-2	-3	x	x
CC(C)C1=C2OC(N)=C(C#N)C(C#N)=C2C(C)CC1 (stereo not drawn)	-17	35*	-2	2	39*	x	15
Cc1cc2cc(CNS(=O)(=O)c3ccccc3)ccc2n1C	-1	36*	-2	-3	54*	4	11
Cc1ccc(CNc2ncc(-c3ccc4c(c3)OCO4)n2C)cc1	0	8	0	0	-7	-16	x
O=C(NNC(=O)C1CCN(S(=O)(=O)c2ccc(Cl)cc2)CC1)c1ccccc1O	1	7	x	x	6	x	x
COc1ccc(CNCCC(c2ccccc2)C2CCOC(C)(C)C2)cc1 (stereo not drawn)	1	3	1	1	49*	-11	2
CCN(CC)C(=O)C1=C(C)NC(=O)NC1c1ccccc1F (stereo not drawn)	-10	51*	-1	-4	40*	10	6
SMILES	MEX-5 binding	Bcl-xL primary	VIM-2 inh	IMP-1 inh	GLD-1 TGE inh	EBV gp42 inh	GLD1 RNA confirm
COc1ccc(CN2CC(=O)N3[C@H]4c5cc(C)ccc5OC[C@@H]4[C@H](c4ccccc4)[C@]3(C)C2=O)cc1	x	x	x	x	33*	x	15
CN(C)Cc1cc(O)c(CN(C)C)cc1O	-35*	64*	-1	-1	63*	-14	8
COc1ccc(S(=O)(=O)N2CCCCC2)cc1NC(=O)CN(Cc1ccco1)Cc1ccco1	x	3	x	x	7	x	x
CCn1c(CSc2nnc(-c3cccnc3)n2-c2ccccc2C)nc2cc(C(=O)O)ccc21	x	30*	0	-2	46*	-6	18
O=C1NC(=S)N/C1=C/c1cc2c(cc1[N+](=O)[O-])OCO2	0	53*	1	1	42*	x	0
CCCn1nc(C(=O)N2CCN(S(=O)(=O)c3ccc(C)c(C)c3)CC2)c2ccccc2c1=O	x	-5	x	x	1	x	x
O=c1[nH]c(=S)[nH]c2nc(-c3ccccc3)cnc12	-5	13	x	x	4	x	x
NC(=O)COC(=O)C1CSC2(c3ccc(F)cc3)CCC(=O)N12 (stereo not drawn)	-2	8	0	-3	-1	x	x
Cc1cc2ccccc2n1CCNC(=O)c1ccc(Br)o1	-20	34*	0	-1	36*	22	11
CC(C(=O)Nc1ccc(C(=O)O)c(O)c1)N1C(=O)/C(=C\c2ccco2)SC1=S (stereo not drawn)	-26*	47*	-2	4	32*	x	5
O=S(=O)(c1cccc(-n2cnnn2)c1)N1CCOCC1	1	-2	1	-4	0	-10	x
Cc1ccc(NC(=O)c2cc(S(=O)(=O)N3CCCC3)cn2C)cc1	-2	2	0	-3	6	x	x
O=C(COC(=O)CNC(=O)c1ccccc1)NCc1ccc2c(c1)OCO2	x	x	x	x	8	x	x
O=C1CCC/C(=N/NC(=O)c2ccc(CN3c4cccc5cccc(c45)S3(=O)=O)cc2)C1	-1	11	-5	-5	40*	0	2
CCOC(=O)Cn1c(=O)c(-c2cc(Br)ccc2N)nc2ccccc21	-38*	70*	-2	-3	37*	60*	50*
Cc1nn2c(N)csc2nc1=O	-25	57*	-3	-2	34*	13	20
Cc1ccc(NC(=O)CN2CCN(c3ccccn3)CC2)cc1S(=O)(=O)N(C)C	0	0	1	1	54*	-5	-1
COc1ccc(C)cc1NC(=O)NNC(=O)C(C)Oc1ccc(F)cc1Cl (stereo not drawn)	1	-3	-2	-1	3	x	x

Assay outcomes deposited in PubChem BioAssay by several laboratories.
